Experimental data taken from publication PMC10395006 (Archives of toxicology, 2022).
Each block holds one molecule with its values, some of them ahead of it.

Columns and labels:
[1] = cited from earlier work
HepG2 cells [2] = system: HepG2 cells
[3] = biological target: T1, CYP2D6-overexpressing HepG2 cells (Homo sapiens, UniProt P10635)
CYP3A4 = conditions: human liver microsomes
CYP2C19 = CYP2C19 (Homo sapiens, UniProt P33261); conditions: human liver microsomes
HepG2 cells [4] = test: Caspase 3/7 activity; assay type: cell-based, human; conditions: 7.5 or 10 μM, 24 h
[5] = biological target: T1, CYP2D6-overexpressing HepG2 cells; assay type: cell-based
[6] = biological target: T2, CYP3A4-overexpressing HepG2 cells (Homo sapiens, UniProt P08684); assay type: cell-based
T2 sequence (P08684 whole entry): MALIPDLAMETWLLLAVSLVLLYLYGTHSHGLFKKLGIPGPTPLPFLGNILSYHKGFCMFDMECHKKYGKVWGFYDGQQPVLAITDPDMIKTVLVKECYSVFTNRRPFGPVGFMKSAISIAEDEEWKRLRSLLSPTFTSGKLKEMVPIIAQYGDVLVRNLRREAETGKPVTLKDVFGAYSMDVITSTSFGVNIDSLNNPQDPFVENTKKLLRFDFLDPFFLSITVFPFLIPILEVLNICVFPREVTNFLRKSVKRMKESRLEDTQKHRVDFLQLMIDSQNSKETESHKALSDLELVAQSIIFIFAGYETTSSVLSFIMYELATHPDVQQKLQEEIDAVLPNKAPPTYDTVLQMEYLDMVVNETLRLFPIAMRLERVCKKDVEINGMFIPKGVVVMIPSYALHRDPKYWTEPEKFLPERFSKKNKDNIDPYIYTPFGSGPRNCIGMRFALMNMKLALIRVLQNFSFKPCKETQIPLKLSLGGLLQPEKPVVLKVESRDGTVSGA

[7] = system: CHOP in EV control HepG2 cells; test: Western blot of ER stress marker CHOP; assay type: cell-based, human; conditions: EV control cells upon perhexiline treatment
How it was run: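 Empty-vector control HepG2 cells seeded at 3 × 10^5 cells/ml in 60 mm plates and treated about 24 h after seeding, with 0.1% v/v DMSO as control. Cells lysed directly in RIPA buffer with protease inhibitor cocktail and total protein quantified. Immunoblotted with primary antibodies against CHOP, using GAPDH as loading reference.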

[8] = system: CYP2C19-overexpressing HepG2 cells; test: Perhexiline toxicity endpoints; assay type: cell-based, human; conditions: 5–10 μM, 24 h
[9] = biological target: T1, CYP2D6-overexpressing HepG2 cells; test: Mass spectrometry of perhexiline and metabolites in CYP-overexpressing cells; conditions: 5 μM perhexiline, 24 h
[10] = system: Primary human hepatocytes; test: Cellular ATP assay; assay type: cell-based; conditions: 24 h
[11] = system: CYP1A2-overexpressing HepG2 cells; test: Perhexiline toxicity endpoints; assay type: cell-based, human; conditions: 5–10 μM, 24 h
HepG2 cells [12] = test: Mitochondrial membrane potential; assay type: cell-based, human; conditions: 2.5-10 μM, 24 h
[13] = system: CYP2C19-overexpressing HepG2 cells; test: Mass spectrometry of perhexiline and metabolites in CYP-overexpressing cells; assay type: in vitro ADME, human; conditions: 5 μM perhexiline, 24 h
[14] = system: CYP1A2-overexpressing HepG2 cells; test: as above; assay type: in vitro ADME, human; conditions: 5 μM perhexiline, 24 h
HepG2 cells [15] = test: Cellular ATP assay; assay type: cell-based, human; conditions: 24 h
[16] = system: ATF6, ERN1, EIF2AK3, ATF4, and DDIT3 mRNA in EV control HepG2 cells; test: Quantitative real-time PCR of ER stress genes; assay type: cell-based, human; conditions: 10 μM, 24 h
[17] = biological target: T2, CYP3A4-overexpressing HepG2 cells; test: Mass spectrometry of perhexiline and metabolites in CYP-overexpressing cells; conditions: 5 μM perhexiline, 24 h
[18] = CellTiter-Blue cell viability assay; conditions: human, HepG2 cells
HepG2 cells [19] = test: CellTiter-Blue cell viability assay; conditions: 2.5-10 μM, 24 h
HepG2 cells [20] = test: Lactate dehydrogenase; assay type: cell-based, human; conditions: 2.5-10 μM, 24 h
[21] = ketoconazole (CYP3A4 inhibitor)

T1 sequence (P10635 whole entry): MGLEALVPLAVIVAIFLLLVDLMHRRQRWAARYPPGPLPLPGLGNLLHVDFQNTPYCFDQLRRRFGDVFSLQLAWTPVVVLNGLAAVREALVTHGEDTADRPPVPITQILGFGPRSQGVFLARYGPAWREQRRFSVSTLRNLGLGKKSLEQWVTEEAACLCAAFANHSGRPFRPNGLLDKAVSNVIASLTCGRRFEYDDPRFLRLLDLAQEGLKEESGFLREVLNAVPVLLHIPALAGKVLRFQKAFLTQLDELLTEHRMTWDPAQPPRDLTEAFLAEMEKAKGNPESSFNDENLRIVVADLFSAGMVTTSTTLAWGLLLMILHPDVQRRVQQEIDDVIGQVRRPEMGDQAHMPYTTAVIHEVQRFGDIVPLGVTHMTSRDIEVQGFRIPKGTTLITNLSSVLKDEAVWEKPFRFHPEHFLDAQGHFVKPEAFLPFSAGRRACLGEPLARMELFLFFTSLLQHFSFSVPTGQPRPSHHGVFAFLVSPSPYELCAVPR
CYP2C19, sequence (P33261 whole entry): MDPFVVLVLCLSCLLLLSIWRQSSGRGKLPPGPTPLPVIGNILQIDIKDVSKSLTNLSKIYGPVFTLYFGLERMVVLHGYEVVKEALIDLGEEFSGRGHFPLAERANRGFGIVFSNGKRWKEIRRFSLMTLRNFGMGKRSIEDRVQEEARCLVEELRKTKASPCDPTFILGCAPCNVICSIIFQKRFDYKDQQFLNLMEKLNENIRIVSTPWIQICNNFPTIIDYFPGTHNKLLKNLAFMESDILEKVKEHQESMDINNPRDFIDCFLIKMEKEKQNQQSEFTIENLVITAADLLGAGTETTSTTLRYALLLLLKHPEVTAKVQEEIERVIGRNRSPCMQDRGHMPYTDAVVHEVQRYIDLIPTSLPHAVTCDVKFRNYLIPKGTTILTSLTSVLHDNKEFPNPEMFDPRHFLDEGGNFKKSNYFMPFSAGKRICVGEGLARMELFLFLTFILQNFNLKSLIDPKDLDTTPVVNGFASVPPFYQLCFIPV

SMILES: C1CCC(C(CC2CCCCN2)C2CCCCC2)CC1 (single isomer, unassigned; (-)) [(−)-perhexiline]
clearance relative to the other enantiomer ([1]; attributed to CYP2D6-mediated metabolism, ref Davies et al. 2008): higher clearance rate

SMILES: CC(=O)N1CCN(c2ccc(OCC3COC(Cn4ccnc4)(c4ccc(Cl)cc4Cl)O3)cc2)CC1 (stereo not shown) [ketoconazole]
suppression of formation of M3 (trans-OH-Phx-2) (CYP3A4; ketoconazole 2 μM, perhexiline 30 μM): up to 80%
effect on formation of M1 (trans-OH-Phx-1) (CYP3A4; [21]): reduced
effect on formation of M5 (cis-OH-Phx) (CYP3A4; [21]): did not have effect

SMILES: C1CCC(C(CC2CCCCN2)C2CCCCC2)CC1 (stereo not shown) [perhexiline]
caspase 3/7 activity (HepG2 cells [4]): increase
plasma perhexiline beyond 24 h after a single administration ([1]; known extensive metabolizers, ref Cooper et al. 1987): undetectable
perhexiline-induced increase in CHOP protein vs EV control [5]: greatly reduced
perhexiline-induced increase in ER stress gene mRNA vs EV control ([5]; 10 μM, 24 h): drastically attenuated
perhexiline-induced increase in caspase 3/7 vs EV control ([5]; 24 h): abolished
caspase 3/7 activities, EV control vs CYP3A4 cells [6]: little difference
effect in JC-1 staining vs EV control [6]: marginal protective effect
protective effect on ATP levels and LDH release vs EV control ([6]; 5–10 μM, 24 h): little protective effect
CHOP protein level [7]: markedly increased
protective effect on ATP levels and LDH release vs EV control [8]: little protective effect
amount of parent perhexiline relative to EV control [9]: 1%
concentration at which cytotoxicity was observed starting ([10]; hepatic cells, concentrations ranged from 2.5 μM to 15 μM): 5 µM
lowest concentration at which a decrease in ATP was observed ([10]; primary human hepatocytes, 5 to 15 μM): 5 µM
protective effect on ATP levels and LDH release vs EV control [11]: little protective effect
mitochondrial membrane potential level (JC-1) (HepG2 cells [12]): significant concentration-dependent decrease
parent perhexiline level vs EV control [13]: significant reduction
parent perhexiline level vs EV control [14]: significant reduction
cellular ATP levels at 10 μM (HepG2 cells [15]; 10 μM): largely depleted
cellular ATP levels (HepG2 cells [15]; 2.5–10 μM): concentration-dependent decrease
mRNA levels of ATF6, ERN1, EIF2AK3, ATF4, and DDIT3 (fold change vs DMSO) [16]: significantly elevated
parent perhexiline level vs EV control [17]: significant reduction
IC50 at 24 h [18]: 8 µM
cell viability (HepG2 cells [19]): significant decrease
LDH release (HepG2 cells [20]): concentration-dependent increase

The next lines start with results.

IC50 (HepG2 cells [2]): 90 µM
SMILES: OC1CCC([C@@H](CC2CCCCN2)C2CCCCC2)CC1 (stereo in doubt) [cis-OH-Phx]

increase of M1 compared to EV control cells [3]: 2.6 fold
SMILES: O[C@H]1CC[C@H](C(CC2CCCCN2)C2CCCCC2)CC1 (stereo partly drawn) [M1, trans-OH-Phx-1]

effect on the formation of M1, M3, and M5 (CYP2C19; nootkatone 10 μM (CYP2C19 inhibitor)): did not show significant effect
effect on the relative abundance of trans-OH-Phx (CYP2C19; nootkatone (CYP2C19 inhibitor)): little effect
SMILES: C=C(C)[C@@H]1CCC2=CC(=O)C[C@@H](C)[C@]2(C)C1 [nootkatone]

IC50 (HepG2 cells [2]): 56 µM
SMILES: O[C@H]1CC[C@H](C(CC2CCCCN2)C2CCCCC2)CC1 (stereo partly drawn) [trans-OH-Phx]
plasma trans-OH-Phx level post-dosage ([1]; most patients, ref Amoah et al. 1986, Cooper et al. 1984, 1987): undetectable
